The values that follow come from ChEMBL document CHEMBL1649438, “Activities of ceftobiprole and other cephalosporins against extracellular and intracellular (THP-1 macrophages and keratinocytes) forms of methicillin-susceptible and methicillin-resistant Staphylococcus aureus” (Antimicrob Agents Chemother, 2009).

In test [1] the test system is Staphylococcus aureus. Kind of test: Ratio of MIC for hospital-acquired methicillin-resistant Staphylococcus aureus ATCC 33591 by microdilution method at pH 7.4 to ratio of MIC for hospital-acquired methicillin-resistant Staphylococcus aureus ATCC 33591 by microdilution method at pH 5.5. The format is functional. A digest of the protocol: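 MICs were determined by broth microdilution at pH 7.4 and pH 5.5. Broth was adjusted before inoculation, and pH was confirmed maintained (±0.1 unit) at the end.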

Test [2] has as its system Staphylococcus aureus. As to the kind of experiment: Antimicrobial activity against Panton-valentine leucocidin-positive community-acquired methicillin-resistant Staphylococcus aureus STA 44 infected in human THP-1 cells assessed as bacterial count per mg of cell protein at high extracellular compound concentration after 24 hrs. The format is functional. A digest of the protocol: (§1)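 THP-1 human macrophages infected with S. aureus (postphagocytosis inoculum 1.5 × 10^6 to 3.0 × 10^6 CFU/mg cell protein), then incubated 24 h with increasing extracellular antibiotic concentrations. Change in log10 CFU/mg cell protein from the postphagocytosis inoculum, n = 3. Hill function fitted on log-transformed data. Low-concentration value (E0) and high-concentration value (Emax) are extrapolated. Where a pH is given, concentrations are expressed as multiples of the broth MIC at that pH.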

Test [3] relates to Staphylococcus aureus. As to the kind of experiment: Antimicrobial activity against methicillin-susceptible Staphylococcus aureus ATCC 11632 infected in human THP-1 cells assessed as change in bacterial count after 24 hrs at pH 7.4. It counts as functional, organism-based. The note with it: ATCC 11632, THP-1, 24 h. A digest of the protocol:
(§2)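 THP-1 macrophages infected as described previously, with a postphagocytosis inoculum of 1.5 × 10⁶ to 3.0 × 10⁶ CFU/mg cell protein. Cells were exposed 24 h to increasing extracellular antibiotic concentrations. Response is the change in log10 CFU/mg protein from the inoculum (n = 3), fitted to a Hill function. E0 and Emax were extrapolated to infinitely low and high concentrations. EC50 and static concentration (graphical interpolation) are expressed as multiples of the broth MIC at pH 5.5 or 7.4.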

Test [4] relates to Staphylococcus aureus. Kind of test: Bacteriostatic activity against hospital-acquired vancomycin-intermediate Staphylococcus aureus NRS126 infected in human THP-1 cells assessed as change in bacterial count after 24 hrs at pH 5.5. It counts as functional.
In test [5] the test system is Staphylococcus aureus. Kind of test: Antimicrobial activity against hospital-acquired vancomycin-intermediate Staphylococcus aureus NRS126 infected in human THP-1 cells assessed as bacterial count per mg of cell protein at high extracellular compound concentration after 24 hrs at pH 7.4. The format is functional. A digest of the protocol:
as §2

The subject of test [6] is Staphylococcus aureus. Kind of test: Antimicrobial activity against methicillin-susceptible Staphylococcus aureus ATCC 25923 infected in human keratinocytes assessed as change in bacterial count after 24 hrs. It counts as functional, organism-based. The note with it: ATCC 25923, 24 h. A digest of the protocol:
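Primary human skin keratinocytes were grown in defined keratinocyte serum-free medium and infected with S. aureus to 1.5 × 10^6 to 3.0 × 10^6 CFU/mg cell protein. Cells were exposed 24 h to increasing extracellular concentrations. Response was the log10 CFU change from the postphagocytosis inoculum, fitted by a Hill equation with slope 1. Cs is the concentration giving CFU equal to the original inoculum, found by graphical interpolation.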

The test system of test [7] is Staphylococcus aureus. Kind of test: Antimicrobial activity against Panton-valentine leucocidin-positive community-acquired methicillin-resistant Staphylococcus aureus isolate MEH2225605 infected in human THP-1 cells assessed as change in bacterial count after 24 hrs at pH 7.4. The format is functional, organism-based. The note with it: isolate MEH2225605, THP-1, 24 h. A digest of the protocol:
as §1

Test [8] has as its system Staphylococcus aureus. Kind of test: Antimicrobial activity against hospital-acquired vancomycin-intermediate Staphylococcus aureus NRS18 infected in human THP-1 cells assessed as change in bacterial count after 24 hrs. The format is functional, organism-based. The note with it: NRS18, THP-1, 24 h. A digest of the protocol: as §2
The subject of test [9] is Staphylococcus aureus. As to the kind of experiment: Antimicrobial activity against Panton-valentine leucocidin-positive community-acquired methicillin-resistant Staphylococcus aureus STA 228 infected in human THP-1 cells assessed as change in bacterial count after 24 hrs at pH 5.5. It counts as functional, organism-based. Conditions: STA 228, THP-1, 24 h. A digest of the protocol:
as §1

Test [10] relates to Staphylococcus aureus. As to the kind of experiment: Antimicrobial activity against hospital-acquired methicillin-resistant Staphylococcus aureus […] infected in human THP-1 cells assessed as bacterial count per mg of cell protein at low extracellular compound concentration after 24 hrs. It counts as functional. A digest of the protocol: as §2
Test [11] deals with Staphylococcus aureus. Kind of test: Bacteriostatic activity against methicillin-susceptible Staphylococcus aureus […] infected in human THP-1 cells assessed as change in bacterial count after 24 hrs at pH 7.4. It counts as functional. A digest of the protocol: (§3)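 Human THP-1 macrophage-like cells were infected with S. aureus to a postphagocytosis inoculum of 1.5 × 10^6 to 3.0 × 10^6 CFU/mg cell protein. Cells were then exposed 24 h to increasing extracellular antibiotic concentrations. Response was the log10 CFU change per mg protein from the postphagocytosis inoculum, n = 3. A Hill function was fitted on log-transformed axes. E0 and Emax were extrapolated to infinitely low and high concentrations. Cs was read by graphical interpolation. Concentrations were expressed as multiples of the broth MIC at pH 5.5 or pH 7.4.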

Test [12] deals with Staphylococcus aureus. Kind of test: Antimicrobial activity against Panton-valentine leucocidin-positive community-acquired methicillin-resistant Staphylococcus aureus isolate MEH2225605 infected in human THP-1 cells assessed as bacterial count per mg of cell protein at high extracellular compound concentration after 24 hrs at pH 5.5. It counts as functional. A digest of the protocol: as §1

Test [13] deals with Staphylococcus aureus. As to the kind of experiment: Antimicrobial activity against hospital-acquired vancomycin-intermediate Staphylococcus aureus NRS126 infected in human THP-1 cells assessed as bacterial count per mg of cell protein at low extracellular compound concentration after 24 hrs at pH 7.4. The format is functional. A digest of the protocol:
as §2

For test [14], the system named is Staphylococcus aureus. As to the kind of experiment: Antimicrobial activity against Panton-valentine leucocidin-positive community-acquired methicillin-resistant Staphylococcus aureus isolate MEH2225605 infected in human THP-1 cells assessed as bacterial count per mg of cell protein at high extracellular compound concentration after 24 hrs. The format is functional. A digest of the protocol:
as §1

For test [15], the system named is Staphylococcus aureus. As to the kind of experiment: Antimicrobial activity against hospital-acquired methicillin-resistant Staphylococcus aureus ATCC 33591 infected in human THP-1 cells assessed as change in bacterial count after 24 hrs at pH 7.4. It counts as functional, organism-based. The note with it: ATCC 33591, THP-1, 24 h. A digest of the protocol: as §2

Test [16] relates to Staphylococcus aureus. As to the kind of experiment: Antimicrobial activity against methicillin-susceptible Staphylococcus aureus […] infected in human THP-1 cells assessed as change in bacterial count after 24 hrs at pH 5.5. It counts as functional, organism-based. The note with it: THP-1, 24 h. A digest of the protocol:
as §2

Test [17] has as its system Staphylococcus aureus. As to the kind of experiment: Antimicrobial activity against methicillin-susceptible Staphylococcus aureus […] infected in human THP-1 cells assessed as change in bacterial count after 24 hrs. Conditions: THP-1, 24 h. The format is functional, organism-based. A digest of the protocol:
as §2

The subject of test [18] is Staphylococcus aureus. Kind of test: Antimicrobial activity against Panton-valentine leucocidin-positive community-acquired methicillin-resistant Staphylococcus aureus NRS192 infected in human THP-1 cells assessed as change in bacterial count after 24 hrs. It counts as functional, organism-based. The note with it: NRS192, THP-1, 24 h. A digest of the protocol:
as §1

For test [19], the system named is Staphylococcus aureus. As to the kind of experiment: Antimicrobial activity against Panton-valentine leucocidin-positive community-acquired methicillin-resistant Staphylococcus aureus NRS192 infected in human THP-1 cells assessed as bacterial count per mg of cell protein at high extracellular compound concentration after 24 hrs. It counts as functional. A digest of the protocol: as §1

Test [20] concerns Staphylococcus aureus. Kind of test: Antimicrobial activity against Panton-valentine leucocidin-positive community-acquired methicillin-resistant Staphylococcus aureus NRS192 infected in human THP-1 cells assessed as bacterial count per mg of cell protein at low extracellular compound concentration after 24 hrs at pH 7.4. The format is functional. The note with it: pooled result: one value given for 6 cell lines, strains, targets or settings. A digest of the protocol: as §1

In test [21] the test system is Staphylococcus aureus. Kind of test: Bacteriostatic activity against methicillin-susceptible Staphylococcus aureus […] infected in human THP-1 cells assessed as change in bacterial count after 24 hrs at pH 5.5. The format is functional. A digest of the protocol: as §3
The subject of test [22] is Staphylococcus aureus. Kind of test: Antimicrobial activity against Panton-valentine leucocidin-positive community-acquired methicillin-resistant Staphylococcus aureus STA 44 infected in human THP-1 cells assessed as bacterial count per mg of cell protein at low extracellular compound concentration after 24 hrs. The format is functional. A digest of the protocol:
as §1

≈ marks a conversion by molar mass, not a printed value.

Regarding `Nc1nc(/C(=N/O)C(=O)N[C@@H]2C(=O)N3C(C(=O)O)=C(/C=C4\CCN([C@@H]5CCNC5)C4=O)CS[C@H]23)ns1` [CEFTOBIPROLE], the “fold change (FC)” value with Staphylococcus aureus [1] was determined as 4. Moreover, the log10cfu was -1.02 in the test with Staphylococcus aureus [2]; -0.99 in the test on Staphylococcus aureus [5]; 2.46 with Staphylococcus aureus [10]; -1.02 in the test on Staphylococcus aureus [12]; 2.6 with Staphylococcus aureus [13]; -0.97 in the test on Staphylococcus aureus [14]. For the same compound, the log10cfu in the test on Staphylococcus aureus [19] is recorded as -0.89; in the test on Staphylococcus aureus [20], 2.74; with Staphylococcus aureus [22] it was 2.82. Also, the EC50 with Staphylococcus aureus [3] stood at 0.2 × MIC; with Staphylococcus aureus [6], 0.35 µg/mL (≈ 0.655 µM); in the test with Staphylococcus aureus [7], 0.33 ×MIC; in the test with Staphylococcus aureus [8], 0.26 µg/mL (≈ 0.486 µM); in the test with Staphylococcus aureus [9], 0.54 × MIC; with Staphylococcus aureus [15] it was 0.28 ×MIC. Besides, the EC50 in the test with Staphylococcus aureus [16] is 0.41 × MIC; in the test with Staphylococcus aureus [17] it was 0.07 µg/mL (≈ 0.131 µM); with Staphylococcus aureus [18] it was 0.7 µg/mL (≈ 1.31 µM). Moreover, the results for the Activity in the test with Staphylococcus aureus [4], in the test on Staphylococcus aureus [11] and in the test on Staphylococcus aureus [21] were 1.97 multiples of MIC, 0.6 × MIC and 1.19 × MIC, respectively.
